In BindingDB's records for doi:10.1016/j.ejmech.2014.12.041 (Jagiellonian University Medical College, 2015):

Experiments:
[1] = target: T1, 5-hydroxytryptamine receptor 1A (Homo sapiens, UniProt P08908); assay: Antagonist activity at human 5HT1A receptor expressed in HEK293 cells assessed as inhibition of serotonin-induced cAMP concentration at 10^-6 M by adenylate cyclase activity based HTRF assay relative to control
T1 sequence (P08908 whole entry): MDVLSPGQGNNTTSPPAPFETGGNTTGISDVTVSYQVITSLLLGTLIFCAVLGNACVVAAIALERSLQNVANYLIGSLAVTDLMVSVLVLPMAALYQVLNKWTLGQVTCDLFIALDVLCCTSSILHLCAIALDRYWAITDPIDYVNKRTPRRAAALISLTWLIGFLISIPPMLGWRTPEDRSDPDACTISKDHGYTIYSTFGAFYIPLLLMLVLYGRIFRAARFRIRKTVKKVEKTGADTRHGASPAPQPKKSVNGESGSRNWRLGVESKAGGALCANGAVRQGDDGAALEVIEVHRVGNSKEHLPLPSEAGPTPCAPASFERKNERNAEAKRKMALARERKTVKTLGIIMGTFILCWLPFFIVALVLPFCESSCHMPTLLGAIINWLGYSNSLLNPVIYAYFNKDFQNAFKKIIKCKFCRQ
How it was run: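 Human 5-HT1A in HEK-293 cells and human 5-HT7 in CHO cells, per the text. Compounds were tested at a single 10^-6 M concentration, in duplicate. Read-out was % inhibition of the control agonist cAMP response, measured by HTRF against the maximal effect of 300 nM serotonin. Reference antagonists were methiothepin (5-HT7) and WAY-100635 (5-HT1A).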

[2] = target: 5-hydroxytryptamine receptor 7 (Homo sapiens, UniProt P34969); assay: Antagonist activity at human 5HT7 receptor expressed in HEK293 cells assessed as inhibition of serotonin-induced cAMP concentration at 10^-6 M by adenylate cyclase activity based HTRF assay relative to control
5-hydroxytryptamine receptor 7, sequence (P34969 whole entry): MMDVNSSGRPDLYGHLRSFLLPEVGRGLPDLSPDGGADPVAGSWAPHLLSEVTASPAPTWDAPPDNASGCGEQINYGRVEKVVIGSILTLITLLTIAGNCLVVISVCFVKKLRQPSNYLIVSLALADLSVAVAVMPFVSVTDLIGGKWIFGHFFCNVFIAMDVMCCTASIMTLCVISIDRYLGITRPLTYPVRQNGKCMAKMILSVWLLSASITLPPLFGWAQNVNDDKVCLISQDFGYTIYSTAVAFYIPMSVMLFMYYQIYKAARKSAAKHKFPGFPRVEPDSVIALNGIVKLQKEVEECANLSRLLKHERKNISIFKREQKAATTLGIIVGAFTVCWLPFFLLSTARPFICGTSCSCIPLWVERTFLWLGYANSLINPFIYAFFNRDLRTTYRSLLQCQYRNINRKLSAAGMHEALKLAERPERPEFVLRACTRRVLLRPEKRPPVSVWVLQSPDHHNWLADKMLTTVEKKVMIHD

CSc1ccccc1N1CCN(CCCCCC(=O)N2Cc3ccccc3C[C@H]2C(N)=O)CC1
Inhibition [1]: 98%

O=C([C@@H]1CCCN1C(=O)CCCCN1CCN(c2ccccc2-c2ccccc2)CC1)N1CCCCC1
Inhibition [2]: 91%

NC(=O)[C@@H]1Cc2ccccc2CN1C(=O)CCCCN1CCN(c2ccccc2-c2ccccc2)CC1
Inhibition [2]: 94%

CC(C)c1ccccc1N1CCN(CCCCCCC(=O)N2CCC[C@H]2C(=O)N2CCCCC2)CC1
Inhibition [1]: 100%
